Source: PubChem BioAssay
An excerpt weighted towards active compounds, which were near 1.9% of everything screened.
M4 PAM: CHRM4 positive allosteric modulation. CHO-K1 hM4/Gqi5, Fluo-8 calcium fluorescence, ACh EC20; 0% = ACh EC20, 100% = maximal ACh. P08173. activation, % at 3 µM. AID 624126. hit rate 0.4% among 360,000;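 active = activation above its plate's cutoff, the mean activation of sample wells plus 3 SD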
Target sequence (P08173 whole entry, looked up): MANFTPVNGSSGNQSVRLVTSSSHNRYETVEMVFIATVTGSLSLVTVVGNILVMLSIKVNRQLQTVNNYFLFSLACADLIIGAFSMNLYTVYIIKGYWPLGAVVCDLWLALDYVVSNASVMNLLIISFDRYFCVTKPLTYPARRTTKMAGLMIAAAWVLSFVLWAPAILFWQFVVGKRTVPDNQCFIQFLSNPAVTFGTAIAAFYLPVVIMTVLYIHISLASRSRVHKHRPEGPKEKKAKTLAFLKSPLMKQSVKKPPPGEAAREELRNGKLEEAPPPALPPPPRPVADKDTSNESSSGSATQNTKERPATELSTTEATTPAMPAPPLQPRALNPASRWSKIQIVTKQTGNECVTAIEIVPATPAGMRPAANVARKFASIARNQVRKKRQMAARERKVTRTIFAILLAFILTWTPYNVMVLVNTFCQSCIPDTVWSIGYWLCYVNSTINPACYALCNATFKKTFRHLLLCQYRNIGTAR
CHRM5 agonist: CHRM5 agonism in calcium assay; P08912; CHO-K1 hM5 cells, Fluo-8 calcium fluorescence; 0% DMSO wells, 100% maximal acetylcholine response; activation, % at 3 µM; hit rate 0.19% among 360,000; AID 624037;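 active = activation above the run's mean over test compounds plus 3 SD, cut at about 23% in these data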;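 note: signal is peak over basal fluorescence ratio across the kinetic read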
M4 ag: agonists of human muscarinic M4 receptor (CHRM4); P08173; CHO-K1 hM4/Gqi5, Fluo-8 calcium fluorescence; vehicle 0%, full acetylcholine response 100%; activation, % at 3 µM; hit rate 0.14% among 360,000; AID 624127;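 active = activation above the run mean over all test wells plus 3 SD, cut at about 32% in these data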;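 note: peak over basal fluorescence ratio per well then scaled between controls; 0% = DMSO wells and 100% = acetylcholine at EC100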
M5 PAM: potentiates acetylcholine response at human M5 receptor; activation, % at 3 µM; CHO-K1 hM5, Fluo-8 calcium, ACh EC20 PAM; 0% = ACh EC20, 100% = ACh EC100; hit rate 0.3% among 360,000; P08912;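 active = activation above the run cutoff, the mean activation of all test compounds plus 3 SD, cut at about 18% in these data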
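Assay system – human M5 receptor in CHO-K1 cells · Read-out – % activation, ACh-normalized · Technique – Fluo-8 calcium fluorescence · Dosing – single-point, 3 µM nominal · Incubation – Fluo-8 loading 80 min at 37 °C plus 30 min room temperature · Repeats – singlicate, one well per test compound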
M5 antag: CHRM5 antagonism in calcium assay. CHO-hM5 cells, Fluo-8 calcium fluorescence, ACh EC80. inhibition, % at 3 µM. hit rate 0.59% among 360,000;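 active = inhibition above a per-plate cutoff, the mean of that plate's test compounds plus 3 SD, cut at about 27% in these data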;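 note: 0% = acetylcholine EC80 with DMSO and 100% = DMSO without agonist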
CHRM4 antagonist: blocks acetylcholine activation of human M4 receptor. P08173. CHO-hM4 cells, ACh EC80, Fluo-8 calcium fluorescence. inhibition, % at 3 µM. hit rate 0.73% among 360,000. AID 624125;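 active = inhibition above its plate's cutoff, the mean inhibition of sample wells plus 3 SD, cut at about 27% in these data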;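 note: 0% = acetylcholine EC80 with DMSO and 100% = DMSO without agonist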
* hit, by the source's call; . = no result shown; ! = not confirmed by another sample.

SMILES	M4 PAM	CHRM5 agonist	M4 ag	M5 PAM	M5 antag	CHRM4 antagonist
CCOC(=O)Cc1c(-c2cccc(Cl)c2)nc2c3ccccc3ccn12	-8	-1	5	-16	6	15
COc1cccc(/C=C2\C(=O)C(=O)c3ccccc32)c1	-2	-2	1	1	-5	31*
CC(O)CN(CC(C)O)c1ccc2c(c1)Cc1cc([N+](=O)[O-])ccc1-2 (stereo unspecified)	-14	527*	90*	-37	73*	34*
CCc1ccc(OC2(C)CCN(Cc3ccccc3OC(F)F)C2)cc1 (stereo unspecified)	-4	0	-1	-2	9	6
CCN(CC)CC(=O)Nc1c(C)cc(C(C)(C)C)cc1C	0	-4	0	-7	-2	-7
Cc1cc(/C=C2/C(=O)N(C)C(=S)N2C)ccc1N1CCCC1	4	10	4	-4	14	2
c1ccc(CNc2c(-c3cccc(SC4CCCCC4)c3)nc3ccccn23)cc1	-12	-4	13	-34	22	49*!
CC(CCc1ccc(O)cc1)NC(c1ccccc1)c1ccc(Cl)cc1 (stereo unspecified)	-11	-14	-2	-5	-7	2
COc1ccc(C(C(=O)NC2CCCCC2)N(CC2CCCO2)C(=O)C2COc3ccccc3O2)cc1OC (stereo unspecified)	13	-3	1	33*	-16	-12
CC1(C#CC[N+]2(C)CCCCC2)CCC2C(O1)c1ccccc1OC2(C)C (stereo unspecified)	-30	76*	84*	-35	88*	79*
O=S(=O)(c1ccc(Cl)c(Cl)c1)c1snnc1-c1ccccc1	-19	-8	-2	-17	11	40*
Cc1ccc(S(=O)(=O)N(C)C)cc1NC(=O)COC(=O)C1CC1	9	5	1	2	-3	-2
c1ccc(CC2CCN(c3ncnc4sccc34)CC2)cc1	-23	-1	12	-32	38*	20
CCN1CCCC1CNC(=O)c1ccc(Sc2ccc(F)cc2)c([N+](=O)[O-])c1 (stereo unspecified)	-29	-19	3	-23	13	95*
CCOC(=O)C1CCCN(C(=S)Nc2ccc(Nc3ccccc3)cc2)C1 (stereo unspecified)	-11	32*	5	-8	1	16
CC[C@H](C)C1OC(=O)[C@@H](C)[C@@H](CC)NC(=O)[C@H](C)N(C)C(=O)C(C)(C)C(=O)C(C)NC(=O)[C@H](Cc2ccc(OC)cc2)N(C)C(=O)[C@H](C(C)C)N(C)C(=O)CNC(=O)[C@H](CC(C)C)N(C)C(=O)CNC1=O (stereo partly specified)	23*	3	0	13	-7	-17
COc1ccc(S(=O)(=O)NCCSCc2ccccc2C)cc1Br	1	-2	0	2	18	12
Cc1ccccc1S(=O)(=O)NC(=O)C1(C)CCN1C(=O)C/C=C/c1ccccc1 (stereo unspecified)	-13	-1	0	-3	-3	85*
Cc1c2cc[n+](CCN3CCCCC3)cc2c(C)c2c1[nH]c1ccc(O)cc12	5	0	0	0	12	-3
CS/C(=N/S(=O)(=O)c1ccc(C)cc1)c1ccccc1	24*	1	2	9	-3	-7
Cc1ccc(Cc2c(-c3ccc(C)cc3)nc3c(Cl)cc(C(F)(F)F)cn23)cc1	9	-6	-1	-10	0	-14
CCN1C(=O)[C@H]2[C@@H](c3ccc(-c4cccc(Cl)c4)c(OC)c3)N3CCC[C@@]3(C(=O)OC)[C@H]2C1=O	-8	2	5	1	9	4
CCN1/C(=C/c2ccc3cc(C)ccc3[n+]2CC)Sc2cc(C)c(C)cc21	-7	8	13	-19	41*	31*
c1cc2c(cc1CN1CCN(C3CCCCCC3)CC1)OCO2	-16	-8	0	-14	9	46*
CN1CCN(C(=S)NC(=O)c2ccc(Cl)cc2)CC1	23*	-4	1	17	-7	-16
SMILES	M4 PAM	CHRM5 agonist	M4 ag	M5 PAM	M5 antag	CHRM4 antagonist
O=C(N/N=C/c1ccc(OCc2ccc(F)cc2)cc1)c1ccccc1	20*	-2	2	6	-13	-7
[N-]=[N+]=NC(c1ccccc1)C(NC(=O)c1cc(C(F)(F)F)cc(C(F)(F)F)c1)c1ccccc1 (stereo unspecified)	-13	0	18	-17	11	31*
CN1CCCC1CCOC(C)(c1ccccc1)c1ccc(Cl)cc1 (stereo unspecified)	-18	3	15	-18	98*	98*
Cn1cc(CN2CCC(C(=O)Nc3ccc(Oc4ccccc4F)cc3)CC2)cn1	5	-5	1	-2	8	6
CCCOc1ccc(C(O)(CCC)CCN2CCCCC2)cc1 (stereo unspecified)	-20	-8	3	-24	21	21
CCOc1ccc2cc(S(=O)(=O)N3CCN(C)CC3)ccc2c1	15*	-6	4	2	2	-2
COc1ccccc1CN1CCC(CNS(=O)(=O)c2cc(-c3cc(C)no3)ccc2OC)CC1	-23	-8	1	-5	2	32*
O=C(NCCCCc1ccccc1)c1ccc(Br)o1	9	0	1	-4	10	-9
CC(C)(C)NC(=O)C(c1ccnc2ccccc12)n1c(=O)c(-c2cc3ccccc3[nH]2)nc2ccccc21 (stereo unspecified)	4	3	3	-2	-4	-8
O=C(NCCCO)C(=O)NCc1ccccn1	2	-2	2	12	-13	-13
Cc1ccc2c(c1)C(=O)N1[C@H]3c4ccccc4OC[C@@H]3[C@H](c3ccccc3)[C@]1(C)C(=O)N2	-14	-6	1	-36	17	53*
Cc1ccc2cc(NC(=O)c3ccc(C(C)(C)C)cc3)ccc2n1	11	-3	21	0	27*	20
Fc1ccc(C[n+]2csc3ccccc32)cc1	-7	46*	6	3	43*	28*
CC(=O)NC(c1ccc(F)c(F)c1)c1nc(-c2cccc(C(=O)O)c2)cs1 (stereo unspecified)	8	7	-1	3	-1	2
CN1[C@@H]2CC(OC(=O)[C@H](CO)c3ccccc3)C[C@H]1[C@@H]1O[C@@H]12 (stereo partly specified)	-18	.	0	.	.	100*
COc1ccccc1OCCNC(=O)CNC(=O)c1ccc(C(C)(C)C)cc1	16	-4	1	6	10	-16
Cc1cc(C(=O)CSc2nc3ccc(Cl)cc3[nH]2)c(C)n1C	3	0	2	2	4	2
CC1CCCCC1NC(=O)CSc1nnnn1C (stereo unspecified)	4	-1	1	1	7	-2
